Data on 2 compounds can be found in article PMC8434754 (Journal of the American Chemical Society, 2021).

Experiment [1] has as its system AoiQ-FDH. The experiment in a line: flavin reductase activity, NADH consumption. The following applies: no flavin reductase added; copurified FAD. It is filed as biochemical, Aspergillus oryzae. In a few lines: (§1)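 Enzyme is the FDH domain of AoiQ, expressed as a standalone protein apart from its methyltransferase domain. Flavin reductase activity was followed by consumption of NADH or NADPH, with no exogenous flavin reductase added. Steady-state KM, kcat and kcat/KM were reported for each nicotinamide cofactor.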

The test system of experiment [2] is AoiQ-FDH. Put plainly: flavin reductase activity, NADPH consumption. Format: biochemical, Aspergillus oryzae. The following applies: no flavin reductase added; copurified FAD. In a few lines: as §1

On to `NC(=O)C1=CN([C@@H]2O[C@H](COP(=O)(O)OP(=O)(O)OC[C@H]3O[C@@H](n4cnc5c(N)ncnc54)[C@H](O)[C@@H]3O)[C@@H](O)[C@H]2O)C=CC1` [NADH], for which the Km in the experiment on AoiQ-FDH [1] came out at 43.5 ± 3.6 µM.

For `NC(=O)C1=CN([C@@H]2O[C@H](COP(=O)(O)OP(=O)(O)OC[C@H]3O[C@@H](n4cnc5c(N)ncnc54)[C@H](OP(=O)(O)O)[C@@H]3O)[C@@H](O)[C@H]2O)C=CC1` [NADPH], the Km with AoiQ-FDH [2] came out at 30.5 ± 6 µM.

In general, Km refers to the substrate concentration at which the rate is half of its maximum.
